Source: PubChem BioAssay
GPR7 antag: GPR7 receptor antagonists, primary screen, cell-based, fluorescence, single concentration; Neuropeptides B/W receptor type 1 (Homo sapiens), P48145; GPR7-expressing cells, fluorescence antagonist assay; inhibition, % at 4.4 µM; 290,000 tested, 1.1% active; AID 1861, 2009; in the data active = inhibition above about 16%, passing the limit was not always enough;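 note: cells stimulated with the agonist NPW; 0% = agonist with vehicle and 100% = vehicle without agonist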
Target sequence (P48145 whole entry, looked up): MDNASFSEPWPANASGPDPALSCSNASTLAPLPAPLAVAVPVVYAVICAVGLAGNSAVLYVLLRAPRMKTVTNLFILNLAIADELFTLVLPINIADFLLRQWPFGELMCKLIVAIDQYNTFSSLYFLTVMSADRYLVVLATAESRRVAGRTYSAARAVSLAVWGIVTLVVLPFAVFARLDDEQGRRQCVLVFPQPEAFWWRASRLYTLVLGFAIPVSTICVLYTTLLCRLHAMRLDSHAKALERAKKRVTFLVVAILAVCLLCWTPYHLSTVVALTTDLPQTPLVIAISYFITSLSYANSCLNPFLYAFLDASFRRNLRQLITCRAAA
OX1R antag-1: OX1R (HCRTR1) antagonists, primary screen, fluorescence, CHO/OX1R cells, Fluo-8 calcium, orexin A | Orexin/Hypocretin receptor type 1 (Homo sapiens), O43613 | Fluo-8 calcium fluorescence | inhibition, % at 5 µM | 330,000 tested, 0.43% active | AID 434989, 2010;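 active = inhibition above its plate's threshold, mean inhibition of all tested compounds on the plate plus 3 SD, cut at about 37% in these data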;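 note: 0% = orexin A challenge wells and 100% = SB-334867-A antagonist wells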
Target sequence (O43613 whole entry, looked up): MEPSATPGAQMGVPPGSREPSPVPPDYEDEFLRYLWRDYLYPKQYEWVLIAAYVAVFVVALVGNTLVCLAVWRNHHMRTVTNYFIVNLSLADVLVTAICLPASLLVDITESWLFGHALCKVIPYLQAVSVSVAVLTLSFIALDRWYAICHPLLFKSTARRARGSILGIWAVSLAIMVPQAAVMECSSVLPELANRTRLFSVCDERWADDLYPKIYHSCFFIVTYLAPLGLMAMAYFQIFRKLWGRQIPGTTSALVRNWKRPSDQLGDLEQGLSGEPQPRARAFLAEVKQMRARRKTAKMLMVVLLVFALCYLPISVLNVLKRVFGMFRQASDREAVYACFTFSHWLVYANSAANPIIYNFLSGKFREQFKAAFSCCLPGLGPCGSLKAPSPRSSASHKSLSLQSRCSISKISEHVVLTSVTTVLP
TAAR1 agonist: human TAAR1 agonists, primary screen, Fluo-8 calcium fluorescence, CHO RD-HGA16 cells | Trace amine-associated receptor 1 (Homo sapiens), Q96RJ0 | vehicle wells 0%, saturating PEA agonist 100% | activation, % at 3 µM | 360,000 tested, 0.99% active;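 active = activation above the mean activation of all test compounds in the run plus 3 SD, cut at about 38% in these data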
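Assay system: CHO-derived RD-HGA16 cells with stable Gα16 and human TAAR1; timing: 17-24 h seeding, 75 min 37 °C dye, 30 min RT; read-out: % activation from peak over basal fluorescence ratio, DMSO-to-PEA scaled; measured by: kinetic Fluo-8 calcium fluorescence; benchmarks: low control DMSO, high control PEA (EC100); doses: 3 µM single concentration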
OX1R antag-2: antagonists of human orexin 1 receptor (OX1R); Orexin/Hypocretin receptor type 1 (Homo sapiens), O43613; inhibition, % at 6.6 µM; AID 485270, 2010; 330,000 tested, 1.8% active; OX1R-expressing cells, FRET antagonist read-out; in the data active = inhibition mostly above about 38%, no sharp cut-off; inactive = mostly below about 40%;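 note: 0% = agonist challenge alone and 100% = reference antagonist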
CHO parental Ca: ATP-evoked calcium signal inhibitors, parental CHO, primary screen, counter-screen for OX1R antagonist project, cell-based, fluorescence, Fluo-8 calcium dye; 330,000 tested, 0.63% active; parental CHO-K1, ATP-induced calcium, Fluo-8 fluorescence; inhibition, % at 5.6 µM;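 active = inhibition above that plate's mean sample inhibition plus 3 SD, cut at about 26% in these data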;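 note: 0% = ATP-challenged DMSO wells and 100% = DMSO wells without ATP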
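Test system: untransfected parental CHO cell line; also added: ATP stimulus; dosing: 5.6 µM, single dose; signal: calcium-sensitive Fluo-8 fluorescence; measure: percent inhibition of ATP-evoked calcium rise, normalized to controls; benchmarks: low control ATP plus DMSO, high control DMSO only; replication: one well per compound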
TAAR1 antag: human TAAR1 antagonists, primary screen, Fluo-8 calcium fluorescence, CHO RD-HGA16 cells | Trace amine-associated receptor 1 (Homo sapiens), Q96RJ0 | antagonist | inhibition, % at 3 µM | 360,000 tested, 1.5% active | AID 624466, 2012;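 active = inhibition above a per-plate cutoff, the mean inhibition of test compounds on that plate plus 3 SD, cut at about 49% in these data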;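 note: 0% = DMSO plus EC80 beta-PEA response and 100% = DMSO alone without agonist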
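Material: CHO RD-HGA16 cells bearing hTAAR1; compound dosing: one-point dosing, 3 µM nominal final; schedule: dye loading 75 min at 37 °C, then 30 min room temperature; measured by: calcium fluorescence with Fluo-8; control set: vehicle and agonist controls; replication: n of 1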
OX1R HTRF conf: OX1R (HCRTR1) antagonists, confirmation, cell-based, HTRF. 1,800 tested, 49% active. inhibition, % at 6.6 µM. shares compounds with OX1R antag-2. AID 492964, 2010. OX1R-expressing cells, HTRF antagonist assay; in the data active = inhibition above about 55%;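 note: CHO cells expressing OX1R stimulated with orexin A at about EC80; 0% = agonist challenge alone and 100% = reference antagonist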
CHO-K1 HTRF: signal inhibition in parental CHO-K1 cells, counter-screen for OX1R antagonist project, cell-based, HTRF; 1,800 tested, 48% active; shares compounds with OX1R antag-2; HTRF counterscreen; inhibition, % at 6.6 µM; in the data active = inhibition above about 17%;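 note: 0% = agonist challenge with vehicle and 100% = vehicle alone without agonist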
* = called active by the depositor; nt = no result shown; + = active, no number. Rows were chosen to be rich in hits. Some 4.6% of all compounds tested hit in one or more screens of this group.

SMILES | GPR7 antag | OX1R antag-1 | TAAR1 agonist | OX1R antag-2 | CHO parental Ca | TAAR1 antag | OX1R HTRF conf | CHO-K1 HTRF
CSCCC(NC(=O)C1CCC(C)CC1)C(=O)OCC(=O)c1ccc(Cl)cc1 (centres undefined) | -2 | -10 | 3 | 4 | -17 | -29 | nt | nt
O=C(NNC(=O)c1ccc([N+](=O)[O-])cc1)c1ccc(F)cc1 | nt | 6 | 5 | 61 | 0 | -20 | nt | nt
COCC(C)NC(=O)c1ccc2c(c1)S(=O)(=O)c1ccccc1C2=O (centres undefined) | -20 | -4 | 2 | 109* | -4 | 0 | 50 | 55*
COc1ccc(-n2nc([N+](=O)[O-])c(=NCc3cccnc3)n2O)cc1 | 3 | -3 | 0 | 123* | -9 | -8 | 61* | 78*
COc1ccc(C(=O)NNC(=O)c2cc3cc(OC)ccc3oc2=O)cc1 | -8 | -11 | 9 | 31 | 1 | -31 | nt | nt
CCN(c1ccccc1)S(=O)(=O)c1ccc(OC)c(NC(=O)C2CCC2)c1 | nt | -9 | 0 | 2 | -16 | -17 | nt | nt
COc1ccc(CCNC(=O)COc2ccc(S(=O)(=O)N3CCOCC3)cc2)cc1 | -2 | 10 | 1 | 7 | -3 | 9 | nt | nt
COc1ccccc1CCNC(=O)c1cc(C2CC2)nc2c1cnn2C(C)C | nt | nt | 3 | nt | nt | 14 | nt | nt
Cc1cc(C)cc(C(N)=Nc2cccc(C#N)c2)c1 | 9 | -10 | 6 | 10 | -18 | -15 | nt | nt
CC(=O)c1sc(NC(=O)C2(F)C(F)(F)C(F)(F)C(F)(F)C(F)(F)C2(F)F)nc1C | 11 | 35 | 9 | 80* | 16 | -5 | 71* | 26*
O=C(c1cc2ccccc2oc1=O)N(Cc1ccccc1F)C1CCS(=O)(=O)C1 (centres undefined) | -6 | -7 | 11 | 18 | -3 | -45 | nt | nt
O=C(Nn1cnnc1)c1cc([N+](=O)[O-])cc([N+](=O)[O-])c1 | -8 | -9 | -1 | 113* | -6 | -10 | 66* | 84*
Cc1cc2cc3c(cc2nc1SCc1ccccn1)OCCO3 | 7 | -9 | 5 | 25 | -12 | -23 | nt | nt
CN(C1=C(NC(=O)c2ccc(Cl)cc2)C(=O)c2ccccc2C1=O)c1ccccc1 | -13 | 22 | -2 | 57 | -20 | -32 | nt | nt
O=C(CC1C(=O)NCCN1CC1CCCCC1)NCc1ccc(F)cc1 (centres undefined) | -1 | -16 | 0 | 5 | -22 | 5 | nt | nt
COc1cc2c(cc1OC)CN(C(=O)CN1C(=O)c3ccc([N+](=O)[O-])cc3C1=O)CC2 | nt | -34 | 1 | 98* | -29 | 2 | 45 | 37*
CCC(C)N(C(=O)CSc1nncn1C)C1CCS(=O)(=O)C1 (centres undefined) | nt | 4 | 1 | 1 | 7 | 11 | nt | nt
Cc1ccc2nc(-c3ccc(N4C(=O)CC(N5CCC(C(N)=O)CC5)C4=O)cc3)sc2c1 (centres undefined) | -1 | 2 | nt | 1 | 2 | nt | nt | nt
COc1ccc(-c2cc(C(=O)N3CCCCC3)c3ccccc3n2)cc1 | nt | -20 | 6 | 7 | -35 | 15 | nt | nt
CS(=O)(=O)N1CCN(c2ccc(C(=O)N3CCOCC3)cc2[N+](=O)[O-])CC1 | -5 | 2 | 9 | 35 | -9 | -4 | nt | nt
CCOc1ccc(NC(=O)CN2CCN(Cc3c(F)cccc3F)CC2)cc1 | -19 | -24 | 2 | 3 | -17 | -1 | nt | nt
Cc1cc[n+](-c2nc3ccccc3nc2C(=C=[N-])C#N)cc1 | -6 | 0 | 6 | 121* | -6 | 7 | 40 | 63*
COc1cc2nc(/C=C/c3cc(OC)c(OC)c(OC)c3)sc2cc1SC | -8 | 24 | 0 | 79* | -39 | -11 | 84* | 10
c1ccc2nc3c(nc2c1)[nH]c1ccccc13 | -1 | -3 | 4 | 82* | 4 | -10 | 72* | -1
CN(C)c1ccc(N=Nc2nc3ccccc3n2C)cc1 | 14 | 15 | -2 | 106* | -9 | -21 | 107* | 29*
SMILES | GPR7 antag | OX1R antag-1 | TAAR1 agonist | OX1R antag-2 | CHO parental Ca | TAAR1 antag | OX1R HTRF conf | CHO-K1 HTRF
O=c1c2cn(Cc3ccc(F)cc3)c3ccccc3c-2nn1Cc1ccc(F)cc1 | -6 | nt | 3 | nt | nt | 0 | nt | nt
CCN(CC)C(=O)CN(C)S(=O)(=O)c1cccc2nsnc12 | -1 | -20 | 3 | 114* | -1 | -8 | 40 | 38*
Cc1cc(C)c(C)c(S(=O)(=O)N2C(=S)NC(=O)C2CC(C)C)c1C (centres undefined) | -3 | -20 | 9 | 63 | -5 | -3 | nt | nt
Cn1cnc([N+](=O)[O-])c1Oc1cccc2ccccc12 | -1 | -8 | -2 | 85* | -9 | -6 | 26 | 5
O=C(c1nc2nc(-c3ccccc3)cc(C(F)(F)F)n2n1)N1CCOCC1 | -9 | 0 | 2 | 77* | -4 | -17 | 22 | 27*
C=CCn1c(N2CCOCC2)nc2c1c(=O)[nH]c(=O)n2C | -18 | -1 | 7 | 8 | 0 | -11 | nt | nt
COc1ccc2cc3c(nc2c1)OCC3 | -3 | -27 | 1 | 13 | -12 | -9 | nt | nt
CN1CCN(C2=C(NS(=O)(=O)c3cccs3)C(=O)c3ccccc3C2=O)CC1 | -10 | -11 | 0 | 132* | -4 | -14 | 62* | 99*
Cc1ccc(-c2nc(C(=O)NCCCN(C)C)cc3c2[nH]c2ccccc23)cc1 | 10 | -15 | -1 | 10 | -1 | -13 | nt | nt
COC(=O)c1cc(=O)c2c(C)nc(C(Cl)(Cl)Cl)nc2[nH]1 | -6 | -7 | 8 | 79* | -8 | -17 | 46 | 15
Cc1cc(CSc2ccccc2C(=O)O)on1 | -8 | -12 | 4 | 22 | 5 | -2 | nt | nt
O=C(Nc1ccccc1)C1C2CCC3C(CCC21)C3(Cl)Cl (centres undefined) | 7 | -4 | 4 | 40 | -17 | -4 | nt | nt
c1ccc(-c2cnn3nnnc3n2)cc1 | -3 | -2 | 17 | + | -8 | 10 | 71* | 115*
COCCNC(=O)C(c1ccc(Cl)cc1)N(Cc1ccco1)C(=O)CCC(=O)Nc1ccccn1 (centres undefined) | -3 | 9 | 1 | 82* | -16 | -3 | 58* | 3
C/C=C/c1cc(OC)c2c(c1)[C@H](C)[C@@H](c1ccc(O)c(OC)c1)O2 | nt | -12 | -1 | 5 | -12 | -5 | nt | nt
